# Measured values of several laboratories.
# Protocols differ between the studies behind these lines. pIC50: −log10 of the molar value.
# Read-out: cell growth or viability
Structure (SMILES),cell line,technique,time,notes,pIC50
Cc1c(NC(=O)c2ccc(C(C)(C)C)cc2)cccc1-c1cn(C)c(=O)c(Nc2ccc(C(=O)N3CCOCC3)cc2)n1,CNE2Z,,,,< 5.00
C=CC(=O)Nc1cc(Nc2nc(N3CCc4sccc4C3)c3cccnc3n2)c(OC)cc1N(C)C,NCI-H1975,MTT,,,< 4.30
CCCCCCCc1[nH]c2ccccc2c(=O)c1C,HEK293,,,,< 5.00
C=CC(=O)N1CCC[C@@H](n2nc(-c3ccc(Oc4ccccc4)cc3)c3c(N)ncnc32)C1,TMD8,CCK-8,72 h,,8.00
C=CC(=O)Nc1cc(Nc2nc(N3CCc4sccc4C3)c3cccnc3n2)c(OC)cc1N1CCSCC1,NCI-H1975,MTT,,,6.51
CCOC(=O)c1c(-c2ccccc2)nc2c(sc3ccccc32)c1O,HEK293,,,,< 5.00
C=C(Cl)C(=O)Nc1cc(Nc2nc(N3CCSCC3)c3sccc3n2)c(OC)cc1N(C)CCN(C)C,NCI-H1975,MTT,,,6.78
C=CC(=O)Nc1cccc(Nc2nc(Nc3ccc(OCCOC)cc3)ncc2F)c1,CNE2Z,,,,5.20
CC(C)[C@H](N)C(=O)N1CCC[C@H]1B(O)O,SET-2,ATP luminescence,48 h,,8.22
COc1cc(Nc2nccc(-c3cnn4nc(OC)ccc34)n2)cc(C(F)(F)F)c1,MKN-1,ATP luminescence,,,6.24
C/C=C/COc1ccc(-c2c(C)[nH]c(C)c(Cl)c2=O)cc1,HEK293,,,,< 5.00
CNC(=O)c1ncn2c(NCc3c(F)ccc4c3CCO4)ncc(-c3ccccc3)c12,KARPAS-422,,7 days,,7.28
Cn1nnc2c(Cl)ncn2c1=O,T98G,resazurin,7 days,,4.22
Cc1[nH]c(C)c(-c2ccc(CCc3ccc(F)cc3F)cc2)c(=O)c1Br,HEK293,,,,< 5.00
C=C(Cl)C(=O)Nc1cc(Nc2nc(Nc3cnn(C)c3)c3sccc3n2)c(OC)cc1N(C)CCN(C)C,NCI-H1975,MTT,,,7.64
Cc1[nH]c(C)c(-c2ccc(OCc3cc(C(F)(F)F)cc(C(F)(F)F)c3)nc2)c(=O)c1Br,HEK293,,,,< 5.00
C=CC(=O)Nc1cc(Nc2nc(N3CCc4sccc4C3)c3cccnc3n2)c(OC)cc1N1CCC(N(C)C)CC1,NCI-H1975,MTT,,,6.82
Cn1nnc2c(C(N)=O)ncn2c1=O,T98G,resazurin,7 days,,3.18
COc1cc2c(Nc3ccc(Cl)c(Cl)c3F)ncnc2cc1OC[C@@H]1C[C@@H]2CN(C)C[C@@H]2C1,GBM6,ATP luminescence,18 days,3D culture,6.99
C=C(Cl)C(=O)Nc1cc(Nc2nc(N3CCc4sccc4C3)c3sccc3n2)c(OC)cc1N(C)CCN(C)C,NCI-H1975,MTT,,,7.06
O=c1ccc2ccc(O)c(CO)c2o1,HEK293,MTT,36 h,,< 4.70
c1cc(CN2CCN(c3ccncc3)CC2)cc(-c2ccc(-c3nc4ccccc4[nH]3)cc2)c1,HEK293,,,,< 5.00
CC[C@@H](C)[C@H](N)C(=O)N1Cc2ccccc2C1,SET-2,ATP luminescence,48 h,,6.91
CC(=O)SCc1cc(=O)oc2cc(O)ccc12,HEK293,MTT,36 h,,< 4.70
Cc1ncn2c(=O)n(C)nnc12,T98G,resazurin,7 days,,5.22
Cc1c(O)ccc2ccc(=O)oc12,HEK293,MTT,36 h,,< 4.70
C=CCC[C@@H]1NC(=O)[C@H]2CCCN2C(=O)[C@H](Cc2ccccc2)NC(=O)C(C)(C)NC1=O,HEK293,XTT,,,< 4.00
COC(=O)c1cc2ccc(O)cc2oc1=O,HEK293,MTT,36 h,,< 4.70
COc1ccc(F)cc1C(=O)NCc1ccc(-c2nn([C@@H](C)C(F)(F)F)c(N)c2C(N)=O)cc1,TMD8,ATP luminescence,72 h,,8.19
COc1c(C)[nH]c(C)c(-c2ccc(Oc3cccc(C(F)(F)F)c3)cc2)c1=O,HEK293,,,,< 5.00
COc1ccc2oc(=O)cc(CSC(C)=O)c2c1,HEK293,MTT,36 h,,< 4.70
CC#CC(=O)N1CCC[C@H]1c1nc(-c2ccc(C(=O)Nc3ccccn3)cc2)c2c(N)nccn12,TMD8,CCK-8,72 h,,7.85
C=CC(=O)Nc1cc(Nc2nc(N3CCc4sccc4C3)c3cccnc3n2)c(OC)cc1N1CCN(C(C)=O)CC1,NCI-H1975,MTT,,,6.16
O=C(Nc1ccc(OC2CCN(Cc3ccccc3)C2)c(Cl)c1)c1cccs1 (stereo not shown),HEK293,,,,< 5.00
CCC(=O)Nc1cc(Nc2nc(N3CCc4sccc4C3)c3cccnc3n2)c(OC)cc1N1CCN(CCO)CC1,NCI-H1975,MTT,,,6.33
Cn1nnc2c(-c3ccccc3)ncn2c1=O,T98G,resazurin,7 days,,4.85
O=C1NC(=NCc2cccs2)S/C1=C\c1ccc2ncccc2c1,SK-MEL-28,,,,< 5.00
